Measurements as given in ChEMBL document CHEMBL3085637, “Synthesis and anticancer potential of certain novel 2-oxo-N'-(2-oxoindolin-3-ylidene)-2H-chromene-3-carbohydrazides” (Eur J Med Chem, 2013).

Test system: HT-29
Experiment: Inhibition of side population in human HT-29 cells at 100 uM after 90 mins using vybrant dyecycle violet staining by FACS analysis
Type: functional
Conditions: HT-29, 1.5 h
In short: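 HT-29 cells were stained in medium with Vybrant DyeCycle Violet for 90 min at 37 °C, centrifuged and washed with medium. Side-population cells were identified by flow cytometry histograms. The reference control was verapamil, which blocks the transporter responsible for dye exclusion. Results are % side-population inhibition ± SD.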

## COc1ccc(CCN(C)CCCC(C#N)(c2ccc(OC)c(OC)c2)C(C)C)cc1OC (stereo unspecified)
  inhibition at 100 µM: 95%
